The RNAGym collection of RNA variant scans (doi:10.1126/science.aae0568)
This sample holds only a part of the variants without activity.

B1: tRNA (parent)
chain: GUUCCGUUGGCGUAAUGGUAACGCGUCUCCCUCCUAAGGAGAAGACUGCGGGUUCGAGUCCCGUACGGAACG

Variants of: B1
Assay: yeast fitness relative to wild type (ratio to wild type); higher = fitter; tRNA-Arg(CCU), competitive growth, 37 C, YPD
Method in brief: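 Genotype frequency changes were the basis for Darwinian fitness relative to wild type. The frequencies came from 100-nucleotide paired-end sequencing of gene amplicons from the start population and each end population of pooled yeast strains with tRNA-Arg(CCU) gene variants at the native locus. Competition ran in YPD at 37°C for 24 hours in six replicates, genotypes needed ≥ 100 starting reads, and estimates < 0.5 were set to 0.5.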

Compared with GUUAAGUUGGCGUAAUGGUAACGCGUCUCCCUCCUAAGGAGUAGACUGCGGGUUCGCGUCUCGUUCGGAACG [C4A C5A A42U A57C C61U A65U], GUUAUGUUGGCGUAAUGGUAACGCGUCUCCCUCCUAAGGAGAAGACUGCGGGUUCGACUCCCGAACGGAACG [C4A C5U G58C U64A] is higher in yeast fitness: no more than 0.5 for the first, 0.572 for the second.

Going from GUUAGGUUGGCGUAAUGGUAACGCGUCUCACUCCUAAGGAGAAGACUGCGGGUUCGAGUCCCGUACGGAACG [C4A C5G C30A] to GUUACGUUGGCGUAAUGGUAACGCGUCUCCCUCCUAAGGAGAAGACUGCGGGUUCGAGUCCCGUACGGACCG [C4A A70C], the yeast fitness rises from no more than 0.5 to 0.993.

GUUAAGUUGGUGUAAUGGUUACGCGUCUCCCUCCUAAGGAGAAGACUGCGGGUUCGAGUCCCGUACGGCACG [C4A C5A C11U A20U A69C] and GUUAGGUUGGCGUAAUGGUGACGCGUCUCCCUCCUAAGGAGAAGACUGCGGGUACGAGUCCUGUACGGAACG [C4A C5G A20G U54A C62U] cannot be ordered by yeast fitness: no more than 0.5 for the first, no more than 0.5 for the second.

GUUAUGUCGGCGUAAUGGUAACGCGUCUCCCUCCUAAGGAGAAGACUGCGGGUUCGAGUCCCGAACGGAACG [C4A C5U U8C U64A] and GUUAUGUUGGCGUAAUGGAAACGCGUCUCCCUCCUAAGGAGAAGACUGCGGGUUCGAGUCCCGUAAGGAACG [C4A C5U U19A C66A] cannot be ordered by yeast fitness: no more than 0.5 for the first, no more than 0.5 for the second.

GUUAUGUUGGCGUAAUGGUAAUGCGUCUCCCUCAUAAGGAGAAGACUGUGGGUUCGAGUCCUGUACGGAACG [C4A C5U C22U C34A C49U C62U] and GUUAGGUUGGCGUAAUGGUCACGCGUCUCCCUCCUAAGGUGAAGACUGCGGGUUCGAGUCCCGUCCGGAACG [C4A C5G A20C A40U A65C] cannot be ordered by yeast fitness: no more than 0.5 for the first, no more than 0.5 for the second.

GUUAUGUUGGCGUAAUGGUAACGGGUCUCCCUCCUAAGGAGAAGACUGCGGGUUCGAGUCCCGUACGGAACG [C4A C5U C24G] and GUUAGGUUGGCGUAAUGGUAACGCGUCUCCCUCCUAAGGAGAAGACUGCGGGUUCGAGUCCCGUAUGGAGCG [C4A C5G C66U A70G] cannot be ordered by yeast fitness: no more than 0.5 for the first, no more than 0.5 for the second.

GUUAAGUUGGCGUAAUGGUAAAGCGUCGCCCUGCUAAGGAGAAGACUGCGGGUUCGGGUCCAGUACGGAACG [C4A C5A C22A U28G C33G A57G C62A] and GUUAAGUUGGCGUAAUGGUAACGCGUCUCAUUACUAAGGAGAAGUCUGCGGGUUCGAGUCCCGUACGGAACG [C4A C5A C30A C31U C33A A45U] cannot be ordered by yeast fitness: no more than 0.5 for the first, no more than 0.5 for the second.

GUUAGGUUGGCGUAAUGGUAACGCGUUUCCCUCCUAAGGAGAAGACUGCGGGAUCGAGUCCCGUACGGUACG [C4A C5G C27U U53A A69U] and GUUAAGUUGGCGUAGUGGCAACGCGUCUCCCUCCUAAGGAGAAGACUGCGGGUUCGAGUCCCGUACGGAACG [C4A C5A A15G U19C] cannot be ordered by yeast fitness: no more than 0.5 for the first, no more than 0.5 for the second.

First: GUUAAGUUGGCGUAAUGGUUACGCGUCUCCUUCCUAAGGAGAAGACUGUGGGUUCGAGUCCCGUACGGAACG [C4A C5A A20U C31U C49U]
Second: GUUAAGUUGGCGUAAUGGUUACGCGUCUCCCUCCUAAGGAGAAGACUGCGGGUUCGAGUCCCGUACGGCACG [C4A C5A A20U A69C]
The yeast fitness of the first is lower: no more than 0.5 for the first, 0.551 for the second.

First: GUUAGGUAGGCGUAAUGGUAACGCGUCUCACUCCUAAGGAGAAGACUGCGGGUUCGAGUCCCGUACCGAACG [C4A C5G U8A C30A G67C]
Second: GUUAUGUUGGCGUAAUGGUAACGGGUCUCCCUCCUAAGGAGAAGUCUGCGGGUUCGAGUCCCGUACGGAACG [C4A C5U C24G A45U]
The yeast fitness of the first is lower: no more than 0.5 for the first, 0.649 for the second.

GUUAUGUUGGCGUAAUGGUAACGGGUCUCCCUCCUAAGGAGAAGUCUGCGGGUUCGAGUCCCGUAUGGAACG [C4A C5U C24G A45U C66U] and GUUAUGUUGGCGUAAUGGUAACGCGUCUCCCUCCUAAGGAGAAGACUGCGGGUUCGUGCCCCGUACGGAACG [C4A C5U A57U U59C] cannot be ordered by yeast fitness: no more than 0.5 for the first, no more than 0.5 for the second.

GUUAUGUUGGCGUAAUAGUAACGCGUCUCUCUCCUAAGGAGAAGACUGCGGGUUCGAGUCCCGUACGCAACG [C4A C5U G17A C30U G68C] and GUUAUGUUGGCGUAAUAGUAACGCGUCUCCCUCCUAAGGAGAAGACUGCGGGUUCGAGUCCCGUACGGAACG [C4A C5U G17A] cannot be ordered by yeast fitness: no more than 0.5 for the first, no more than 0.5 for the second.

First: GUUAGGUUGGCGUAAUGGAAACGCGUCUCCCUCCUAAGGAGAAGAUUGCGGGUUCGAGUCCCGUACGGUACG [C4A C5G U19A C46U A69U]
Second: GUUAUGUUGGCGUAAUGGUAACGCGUUUCCCUCCUAGGGAGAAGACUGCGGGUUCGAGUCCCGUACGGAACG [C4A C5U C27U A37G]
The yeast fitness of the first is higher: 0.574 for the first, no more than 0.5 for the second.

GUUAUGUUGGCGUAAUGGAAACGCGUCUCCCUCCUAAGGAGGAGACUGCGGGUUCGAGUCCCGUACGGAACG [C4A C5U U19A A42G] and GUUAGGUUGGCGUAAUGGUAACGCGUCUCCCUCCUUAGGAGAAGACUGCGGGUUCGAGUCCCAUACGGAACG [C4A C5G A36U G63A] cannot be ordered by yeast fitness: no more than 0.5 for the first, no more than 0.5 for the second.

GUUAAGUUGGCGUAAUGGUAACGCGUCUCCCUCAUAAGGAGAAGAUUGCGGGUUCGAGUCCCGUCCGGAACG [C4A C5A C34A C46U A65C] and GUUAAGUUGGCGUAAUGGUAACGCGUCGCCGUCCUAAGGAGAAGACCGCGGGUUCGUGUCCCGUACGGAGCG [C4A C5A U28G C31G U47C A57U A70G] cannot be ordered by yeast fitness: no more than 0.5 for the first, no more than 0.5 for the second.

GUUAUGUUGGCGUAAUGGUAACGCGUCUCCCUCUUAAGGAGAAGACUGCGGGUUCGAGUCCCGUACGGAACG [C4A C5U C34U] and GUUAUGUUGGGGUAAUGGUAACGCGUCUCACUCCUAAGGAGAAGACUGCGGGUUCGAGUCCCGUACGGAACG [C4A C5U C11G C30A] cannot be ordered by yeast fitness: no more than 0.5 for the first, no more than 0.5 for the second.

Compared with GUUAAGUUGGCGUAAUGGUAACGCGUCUCCCUCCUAAGGAGAAGACUGCGGGUUCGAGUCCCGUACGGAACG [C4A C5A], GUUAUGUUGGCGUAAUGGUAACGCGUCUCCCUCCUAAGGAGAAGACUGCGGGUUCGAGUCCCGUACGGAACG [C4A C5U] is higher in yeast fitness: 0.752 for the first, 0.837 for the second.

GUUAUGUUGGCGUAAUGGUAAUGCGUCUCCCUCCUAAGGAGAAGACUGUGGGUUCGAGUCCCGUACGGAACG [C4A C5U C22U C49U] and GUUAAGUUGGCGUAAUGGUAACGCGUCUUCCUCCUAAGGAGAAGACUGCGCGUUCGAGUCCCGUACGGAACG [C4A C5A C29U G51C] cannot be ordered by yeast fitness: no more than 0.5 for the first, no more than 0.5 for the second.

GUUAAGUUGGCGUAAUGGUAACGCGUCUCCCUCCUAAGGACAAGACUGCGGGUUCAAGUCCUGUCCGGAACG [C4A C5A G41C G56A C62U A65C] and GUUAAGUUGGCGUAAUGGUAACGCGUCUCCCUCCUAAGGAGAAGACUGCGGGUUCGAGUCCCGUAAGGCACG [C4A C5A C66A A69C] cannot be ordered by yeast fitness: no more than 0.5 for the first, no more than 0.5 for the second.
